Activity calls are given as the source filed them. The calls are words filed in the database; no cut-off is given here.

Assay [1] concerns HCC827ER. Description: Induction of apoptosis in human HCC827ER cells assessed as increased cleaved-PARP expression at 10 uM measured by Western blot analysis. Format: functional, cell-based. The essentials: (§1)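 Resistant PC9/ER and HCC827/ER cells treated with 10 μM epigenetic inhibitor (DMSO control). Cleaved PARP detected by western blot on 10–15% SDS-PAGE with ECL, normalized to β-actin.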

Assay [2] deals with PC-9/ER. Description: Induction of apoptosis in human PC-9/ER cells assessed as increased cleaved-PARP expression at 10 uM measured by Western blot analysis. The format is functional, cell-based. The essentials:
as §1
On the technique in general: Immunoblotting shows a protein as a band on a membrane.

Assay [3] has as its system PC-9/ER. Description: Antitumor activity against human PC-9/ER cells xenografted in SCID mouse assessed as reduction of tumor weight at 2.5 mg/kg, ip bid for 3 weeks relative to control. Also noted: scale not given: the % may be the effect or the level left. The format is functional. The essentials: (§2)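 Male SCID mice, 7–8 weeks old, injected s.c. in the right flank with 5 × 10^6 PC9/ER cells in PBS. At an average tumor volume of 50 mm3, randomized into groups of n = 6: saline, UNC0642 2.5 mg/kg bid i.p., Erlotinib 12.5 mg/kg/day i.p., or both. Tumor volume tracked and body weight recorded; tumors weighed after sacrifice at 3 weeks.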
A general note: A xenograft is tissue or cells of one species grown in another, often human tumour cells in immunodeficient mice.

The test system of assay [4] is PC-9/ER. Description: Antitumor activity against human PC-9/ER cells xenografted in SCID mouse assessed as inhibition of tumor growth at 2.5 mg/kg, ip bid for 3 weeks. Format: functional, organism-based. The essentials:
as §2

Assay [5] relates to Mus musculus. Description: In vivo inhibition of AKT phosphorylation in human PC-9/ER cells xenografted SCID mouse assessed as increase in PTEN expression at 2.5 mg/kg, ip bid for 3 weeks. The format is functional, organism-based. An outline of the steps:
(§3)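 Tumors were excised after 3 weeks from PC9/ER xenografts in SCID mice dosed with UNC0642 (2.5 mg/kg bid i.p.) with or without Erlotinib (12.5 mg/kg/day i.p.), saline as control. Tissue lysates were run on western blot for H3K9Me2, PTEN, p-AKT and AKT, normalized to β-actin or Histone3.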

For assay [6], the system named is PC-9/ER. Description: Antitumor activity against human PC-9/ER cells xenografted in SCID mouse assessed as reduction of tumor weight at 2.5 mg/kg, ip bid for 3 weeks in presence of erlotinib relative to control. Also noted: scale not given: the % may be the effect or the level left. The format is functional. An outline of the steps:
as §2

In assay [7] the test system is Mus musculus. Description: In vivo inhibition of AKT phosphorylation in human PC-9/ER cells xenografted SCID mouse assessed as reduction of H3K9Me2 expression at 2.5 mg/kg, ip bid for 3 weeks. The format is functional, organism-based. An outline of the steps: as §3
In assay [8] the test system is HCC827ER. Description: Induction of apoptosis in human HCC827ER cells assessed as late apoptotic cells at 10 uM for 48 hrs by annexin V/PI staining based flow cytometric analysis (reference value: 3.5%). Format: functional.
In assay [9] the test system is HCC827ER. Description: Induction of apoptosis in human HCC827ER cells assessed as necrotic cells at 10 uM for 48 hrs by annexin V/PI staining based flow cytometric analysis (reference value: 0.3%). The format is functional.
Assay [10] deals with HCC827ER. Description: Induction of apoptosis in human HCC827ER cells assessed as early apoptotic cells at 10 uM for 48 hrs by annexin V/PI staining based flow cytometric analysis (reference value: 1.8%). The format is functional. A general note: A flow cytometer gives signals particle by particle.
In assay [11] the test system is PC-9/ER. Description: Induction of apoptosis in human PC-9/ER cells assessed as late apoptotic cells at 10 uM for 48 hrs by annexin V/PI staining based flow cytometric analysis (reference value: 3.8%). Format: functional.
Assay [12] deals with PC-9/ER. Description: Induction of apoptosis in human PC-9/ER cells assessed as viable cells at 10 uM for 48 hrs by annexin V/PI staining based flow cytometric analysis (reference value: 94.2%). The format is functional. As to conditions: read-out: Activity.
Assay [13] concerns HCC827ER. Description: Induction of apoptosis in human HCC827ER cells assessed as viable cells at 10 uM for 48 hrs by annexin V/PI staining based flow cytometric analysis (reference value: 94.4%). The note with it: read-out: Activity. Format: functional.
The test system of assay [14] is PC-9/ER. Description: Induction of apoptosis in human PC-9/ER cells assessed as necrotic cells at 10 uM for 48 hrs by annexin V/PI staining based flow cytometric analysis (reference value: 0.1%). The format is functional.
In assay [15] the test system is PC-9/ER. Description: Induction of apoptosis in human PC-9/ER cells assessed as early apoptotic cells at 10 uM for 48 hrs by annexin V/PI staining based flow cytometric analysis (reference value: 1.9%). Format: functional.
Assay [16] is described as follows: Upregulation of PTEN mRNA expression level in human PC-9/ER cells assessed as increase in fold change at 10 uM by Western blot analysis. The format is functional. As to conditions: in the assay text read “real-time RT-PCR” for “Western blot analysis”. The essentials:
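PC9/ER cells were treated with 10 μM UNC0638 or transfected with 20 nM EHMT2 siRNA, with DMSO or scramble siRNA as controls. Total RNA was extracted, reverse transcribed, and PTEN mRNA measured by SYBR Green real-time RT-PCR, normalized to GAPDH and expressed as fold change versus control. PTEN protein was checked separately by western blot against β-actin.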

Assay [17] relates to PC-9/ER. Description: Antiproliferative activity against human PC-9/ER cells assessed as inhibition of cell growth upto 10 uM incubated for 48 hrs by MTT assay. The format is functional, cell-based. The essentials:
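PC9/ER cells (made resistant by 3 months in Erlotinib, 0.5–2 μM, RPMI-1640 with 10% FBS) seeded at 8 × 10^4 cells/ml, left overnight, then exposed to 5 or 10 μM inhibitor (DMSO control) for 48 h. MTT (2.5 mg/ml stock) was added for 4 h at 37 °C, formazan dissolved in DMSO, OD read at 570 nm.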

Turning to `COc1cc2nc(N3CCCC3)nc(NCCCCCN3CCCC3)c2cc1OC`, the outcome with HCC827ER [1] and in the assay with PC-9/ER [2] was inactive.

Take `COc1cc2c(NC3CCN(C(C)C)CC3)nc(N3CCC(F)(F)CC3)nc2cc1OCCCN1CCCC1`: the Activity in the assay with PC-9/ER [3] was 37.2%; in the assay on PC-9/ER [6], 68.2%. In addition, the result with PC-9/ER [4] was Active. Moreover, the inhibition result in the assay on Mus musculus [5] and in the assay with Mus musculus [7] was “Active” in each case.

As to `Cc1cn(CCN2CCN(c3ccccc3-c3cc(C#N)cc(C(=O)NCCCN4CCCC4)c3)CC2)c2ccccc12`, the result in the assay with HCC827ER [1] and with PC-9/ER [2] was inactive.

Turning to `O=C(O)CCNc1cc(N2CCc3ccccc3CC2)nc(-c2ccccn2)n1`, the outcome in the assay with HCC827ER [1] and with PC-9/ER [2] was inactive.

Consider `COc1cc2c(NC3CCN(C(C)C)CC3)nc(C3CCCCC3)nc2cc1OCCCN1CCCC1`, for which the Activity in the assay with HCC827ER [8] was determined as 15%; in the assay on HCC827ER [9], 0%; in the assay on HCC827ER [10], 43.1%; in the assay with PC-9/ER [11], 20.5%; with PC-9/ER [14], 0.2%; with PC-9/ER [15], 40.8%. Moreover, the result in the assay on HCC827ER [1], in the assay on PC-9/ER [2] and with PC-9/ER [17] was Active. Besides, the viability at 10 µM in the assay with PC-9/ER [12] turned out to be 38.5%; in the assay with HCC827ER [13], 41.9%. In addition, the “fold change (FC)” value in assay [16] came to 2.5.

In the case of `CC[C@H](C)n1cc(C)c2c(C(=O)NCc3c(C)cc(C)[nH]c3=O)cc(-c3ccc(N4CCNCC4)nc3)cc21`, the result with HCC827ER [1], with PC-9/ER [2] and in the assay on PC-9/ER [17] was Active.

As for `Cc1sc2c(c1C)C(c1ccc(Cl)cc1)=N[C@@H](CC(=O)OC(C)(C)C)c1nnc(C)n1-2`, the Activity in the assay with HCC827ER [8] came out at 10%; in the assay with HCC827ER [9], 0.2%; in the assay with HCC827ER [10], 26.4%; with PC-9/ER [11], 5.2%; in the assay with PC-9/ER [14], 0.2%; in the assay on PC-9/ER [15], 4.8%. Also, the viability at 10 µM was 89.8% in the assay with PC-9/ER [12] and 63.4% with HCC827ER [13]. The result in the assay on PC-9/ER [17] was Active.

Take `O=C(/C=C/c1cccc(S(=O)(=O)Nc2ccccc2)c1)NO` [BELINOSTAT]: the Activity in the assay on HCC827ER [8] is reported as 7%; with HCC827ER [9], 1.3%; in the assay on HCC827ER [10], 9.4%; with PC-9/ER [11] it was 10.5%; in the assay on PC-9/ER [14], 0.9%; in the assay on PC-9/ER [15], 12.8%. In addition, the viability at 10 µM in the assay on PC-9/ER [12] was 75.8%; in the assay with HCC827ER [13], 82.3%. The result with PC-9/ER [17] was Active.

On to `CC(C)N(C[C@H]1O[C@@H](n2cnc3c(N)ncnc32)[C@H](O)[C@@H]1O)[C@H]1C[C@@H](CCc2nc3cc(C(C)(C)C)ccc3[nH]2)C1`, for which the result with HCC827ER [1] and in the assay with PC-9/ER [2] was inactive.

For `Nc1ncn([C@@H]2O[C@H](CO)[C@@H](O)[C@H]2O)c(=O)n1`, the outcome in the assay on HCC827ER [1], with PC-9/ER [2] and with PC-9/ER [17] was Active.

Values taken from ChEMBL document CHEMBL5712896, “Targeting EHMT2 reverses EGFR-TKI resistance in NSCLC by epigenetically regulating the PTEN/AKT signaling pathway” (2018).
